Source: ChEMBL document CHEMBL1255233, “The P-113 fragment of histatin 5 requires a specific peptide sequence for intracellular translocation in Candida albicans, which is independent of cell wall binding” (Antimicrob Agents Chemother, 2008)
Active and inactive are the calls of the source. No cut-off for these calls is given here.

Tests used:
[1] = Drug uptake in Candida albicans CAF4-2 cytoplasm at 31.5 uM within 5 mins by SDS-PAGE in presence of 10 mM NaPB; format: ADME
Summary of the method: (§1)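 Cells in 10 mM NaPB with biotin-labeled peptide (31.5–32 µM) at 37°C for 5–90 min. After β-ME cell-wall extraction, cells bead-lysed at 4°C in NaPB with protease inhibitors; cytosol from 13,000 rpm spin. Cytosolic protein (10 µg/lane) on Tricine SDS-PAGE, streptavidin-HRP blot, quantitated against peptide standards.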

[2] = Drug uptake in Candida albicans CAF4-2 cell wall extract at 31.5 uM within 5 mins by SDS-PAGE in presence of 10 mM NaPB; format: ADME, cell-based; conditions: caf4-2, 5 min
Summary of the method: (§2)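 Wild-type or ssa2 cells were incubated with biotin-labeled peptide (31.5 µM) in 10 mM NaPB at 37°C for 5–90 min. Cell wall was extracted with 1% β-ME in ammonium carbonate (pH 8.0), 30 min at 37°C. Cytosol was obtained by glass-bead lysis with protease inhibitors. Extracts (10 µg/lane) were run on 16% Tricine SDS-PAGE, blotted, and detected with streptavidin-HRP. Amounts were quantified against peptide standards (0.06125–0.5 µg) and expressed per 10^7 cells.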

Candida albicans [3] = test: Drug uptake in Candida albicans CAF4-2 assessed as reduction of free drug in cell supernatant at 31.5 uM after 15 mins by slot blot assay; format: ADME, organism-based; conditions: in vivo, 0.25 h
Summary of the method: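 Early-log cells (1 x 10^8) were washed and suspended in 10 mM NaPB with biotin-labeled peptide (31.5 µM) for 5–90 min with shaking. After centrifugation at 4°C, supernatants were applied to PVDF by slot blot. The membrane was blocked in 3% milk/TBST, probed with streptavidin-HRP (1:1,000), and developed for remaining free peptide.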

Candida albicans [4] = test: Drug uptake in Candida albicans CAF4-2 having ssa2delta mutation assessed as reduction of free drug in cell supernatant at 31.5 uM after 30 mins by slot blot assay; format: ADME, organism-based; conditions: in vivo, 0.5 h
Summary of the method: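 Supernatant depletion: wt and ssa2 cells (1 x 10^8 in 1 ml 10 mM NaPB) incubated with 31.5 µM biotin-labeled peptide for 5–90 min with shaking. Cells pelleted at 4°C; 50 µl of supernatant slot-blotted onto PVDF, blocked with milk, probed with streptavidin-HRP. Buffer-only cells used as control.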

[5] = Drug uptake in Candida albicans CAF4-2 beta-ME extracted cell wall protein assessed per 10^7 cells at 31.5 uM within 5 mins by SDS-PAGE in presence of 10 mM NaPB; format: ADME, cell-based
Summary of the method: (§3)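 Early-log cells (1 x 10^8) washed and suspended in 10 mM NaPB with 31.5 µM biotin-labeled peptide at 37°C with shaking, sampled at timepoints to 90 min. Cell wall released with 1% β-ME in ammonium carbonate pH 8.0, 30 min, 37°C. Extract run on 16% Tricine SDS-PAGE (10 µg/lane), blotted, detected with streptavidin-HRP, quantitated against peptide standards.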

[6] = Drug uptake in Candida albicans CAF4-2 beta-ME extracted cell wall protein assessed per 10^7 cells at 31.5 uM within 15 mins by SDS-PAGE in presence of 10 mM NaPB; format: ADME, cell-based; conditions: 0.25 h; summary of the method: as §3
[7] = Drug uptake in Candida albicans CAF4-2 cytoplasmic extract assessed per 10^7 cells at 31.5 uM within 15 mins by SDS-PAGE in presence of 10 mM NaPB; format: ADME, Cytoplasm; conditions: 0.25 h; summary of the method: as §2
[8] = Drug uptake in Candida albicans CAF4-2 cytoplasmic extract assessed per 10^7 cells at 31.5 uM after 90 mins by SDS-PAGE in presence of 10 mM NaPB; format: ADME, Cytoplasm; conditions: 1.5 h; summary of the method: as §2
[9] = Drug uptake in Candida albicans CAF4-2 having ssa2delta mutation cytoplasmic extract assessed per 10^7 cells at 31.5 uM upto 30 mins by SDS-PAGE in presence of 10 mM NaPB; format: ADME, Cytoplasm; conditions: 0.5 h; summary of the method: as §1
Candida albicans [10] = test: Candidacidal activity against wild type Candida albicans CAF4-2 after 3 hrs by radial diffusion assay in presence of 100 mM NaPB; format: functional, organism-based
Summary of the method: (§4)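 C. albicans cells grown in YNB were set into underlay gels. Peptides were loaded into punched wells and incubated overnight. Clear-zone diameters (10 units = 1 mm) were plotted against peptide concentration and converted to cell death. Incubation was in 10 mM or 100 mM NaPB. Means and SD from three independent experiments.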

[11] = target: Heat shock protein SSA2 (Candida albicans (strain SC5314 / ATCC MYA-2876) (Yeast)) (UniProt P46587); test: Binding affinity to Candida albicans AKRLIGRKFDDHE region of Ssa2 at 2 uM by chemiluminescence assay
Summary of the method: (§5)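 Overlapping Ssa2p peptides spotted on cellulose-β-alanine membranes; methanol rinse, TBS (pH 8.0) washes, 2 h blocking in albumin/biotin-free buffer at room temperature. Biotin-labeled peptide (2 µM) in blocking buffer, 3 h at room temperature, washed; streptavidin-HRP (1:20,000) 1 h; chemiluminescent detection and imaging. Repeatability confirmed by reprobing after regeneration (30 min, 50°C).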

[12] = target: Heat shock protein SSA2 (Candida albicans (strain SC5314 / ATCC MYA-2876) (Yeast)) (UniProt P46587); test: Binding affinity to Candida albicans KRKNKKDISTNQR region of Ssa2 at 2 uM by chemiluminescence assay; summary of the method: as §5
Candida albicans [13] = test: Candidacidal activity against wild type Candida albicans CAF4-2 assessed as cell death at 31.5 uM treated for 1 hr measured after 48 hrs by microdilution plate assay; format: functional
Candida albicans [14] = test: Candidacidal activity against Candida albicans CAF4-2 having ssa1delta mutation assessed as cell death at 31.5 uM treated for 1 hr measured after 48 hrs by microdilution plate assay; format: functional
Candida albicans [15] = test: Candidacidal activity against Candida albicans CAF4-2 having ssa2delta mutation assessed as cell death at 31.5 uM treated for 1 hr measured after 48 hrs by microdilution plate assay; format: functional
Candida albicans [16] = test: Candidacidal activity against Candida albicans CAF4-2 having ssa1delta mutation assessed as cell death below 31.5 uM treated for 1 hr measured after 48 hrs by microdilution plate assay; format: functional, organism-based
Candida albicans [17] = test: Candidacidal activity against Candida albicans CAF4-2 having ssa2delta mutation assessed as cell death below 31.5 uM treated for 1 hr measured after 48 hrs by microdilution plate assay; format: functional, organism-based
Candida albicans [18] = test: Candidacidal activity against Candida albicans CAF4-2 having ssa1delta mutation after 3 hrs by radial diffusion assay; format: functional, organism-based
Summary of the method: (§6)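 Radial diffusion: C. albicans cells incorporated into underlay gels; peptides loaded into wells punched in the gel and incubated overnight. Clear-zone diameters (no growth) converted to cell death and plotted against peptide concentration. Means and SD of three independent experiments.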

Candida albicans [19] = test: Candidacidal activity against Candida albicans CAF4-2 having ssa2delta mutation after 3 hrs by radial diffusion assay; format: functional, organism-based; summary of the method: as §6
Candida albicans [20] = test: Candidacidal activity against wild type Candida albicans CAF4-2 after 3 hrs by radial diffusion assay; format: functional, organism-based; summary of the method: as §4
Candida albicans [21] = test: Candidacidal activity against wild type Candida albicans CAF4-2 after 3 hrs by radial diffusion assay in presence of 10 mM NaPB; format: functional, organism-based; summary of the method: as §4
Candida albicans [22] = test: Candidacidal activity against wild type Candida albicans CAF4-2 at >62 uM after 3 hrs by radial diffusion assay; format: functional, organism-based; summary of the method: as §4
Candida albicans [23] = test: Candidacidal activity against wild type Candida albicans CAF4-2 at >62 uM after 3 hrs by radial diffusion assay in presence of 100 mM NaPB; format: functional, organism-based; summary of the method: as §4
Candida albicans [24] = test: Candidacidal activity against wild type Candida albicans CAF4-2 assessed as cell death below 31.5 uM treated for 1 hr measured after 48 hrs by microdilution plate assay; format: functional, organism-based
Summary of the method: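 Candidacidal microdilution assay: 1 x 10^6 cells exposed to peptide for 1 h, diluted to quench, plated on YNB agar. Loss of viability = [1 − (colonies treated/colonies control)] x 100. Means and SD from three independent experiments.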

Chain of Heat shock protein SSA2 (Candida albicans (strain SC5314 / ATCC MYA-2876) (Yeast)) (P46587 whole entry): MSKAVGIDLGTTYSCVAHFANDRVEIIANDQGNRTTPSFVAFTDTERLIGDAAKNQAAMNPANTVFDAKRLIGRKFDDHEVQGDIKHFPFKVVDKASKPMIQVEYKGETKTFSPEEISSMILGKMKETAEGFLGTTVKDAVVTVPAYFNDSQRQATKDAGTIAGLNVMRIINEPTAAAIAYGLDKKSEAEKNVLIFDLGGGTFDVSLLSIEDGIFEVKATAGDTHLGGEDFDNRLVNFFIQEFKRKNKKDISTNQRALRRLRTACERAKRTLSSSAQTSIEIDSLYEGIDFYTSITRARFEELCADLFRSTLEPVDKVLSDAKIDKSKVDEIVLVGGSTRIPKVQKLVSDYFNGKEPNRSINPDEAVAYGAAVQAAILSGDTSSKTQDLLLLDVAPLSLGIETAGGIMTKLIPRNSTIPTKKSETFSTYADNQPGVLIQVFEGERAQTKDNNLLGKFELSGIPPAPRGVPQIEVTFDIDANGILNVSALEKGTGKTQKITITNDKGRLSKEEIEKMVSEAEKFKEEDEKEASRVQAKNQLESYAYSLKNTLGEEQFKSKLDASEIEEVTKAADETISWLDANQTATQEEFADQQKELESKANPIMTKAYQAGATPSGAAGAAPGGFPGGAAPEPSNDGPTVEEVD

Row | Substance | Drug uptake [5] | Drug uptake [6] | Activity (Candida albicans [10]) | Activity [11] | Activity [12] | Activity (Candida albicans [13]) | Activity (Candida albicans [14]) | Activity (Candida albicans [15]) | Activity (Candida albicans [16]) | Activity (Candida albicans [17]) | Activity (Candida albicans [18]) | Activity (Candida albicans [19]) | Activity (Candida albicans [20]) | Activity (Candida albicans [21]) | further results
1 | H-AKRHHGYKRKFH-OH [listing 1 of 2 here] | 0.1 µg | Active | – | – | – | – | – | – | – | – | – | – | – | – | Drug uptake [1]: Active; Drug uptake [2]: Active; Drug uptake (Candida albicans [3]): Active; Drug uptake (Candida albicans [4]): Active; Drug uptake [7]: 0.26 µg; Drug uptake [8]: 0.2 µg; Drug uptake [9]: < 0.2 µg
2 | H-AKRHHGYKRKFH-OH [listing 2 of 2 here] | – | – | inactive | Active | Active | 90% | 90% | 76% | inactive | inactive | Active | inactive | Active | Active | –
3 | H-AQRHHGYKRQFH-OH [listing 1 of 2 here] | 0.15 µg | 0.2 µg | – | – | – | – | – | – | – | – | – | – | – | – | –
4 | H-AQRHHGYKRQFH-OH [listing 2 of 2 here] | – | – | inactive | inactive | inactive | < 10% | < 10% | < 10% | inactive | inactive | inactive | inactive | inactive | Active | Activity (Candida albicans [22]): Active; Activity (Candida albicans [23]): inactive; Activity (Candida albicans [24]): inactive
